The results in this text go back to ChEMBL document CHEMBL1156155, “Synthesis and anticancer activity evaluation of 2(4-alkoxyphenyl)cyclopropyl hydrazides and triazolo phthalazines” (Bioorg Med Chem, 2010).

Activity calls are given as the source filed them. The rule behind the calls is not given here. Some results are limits rather than exact numbers.

The term IC50 denotes the concentration that gives 50% inhibition. Lower therefore signals inhibition by little substance.

The nature of test [1]: Growth inhibition of human OE21 cells after 72 hrs by MTT assay. In kind it is functional, cell-based. The conditions noted are these: OE21, 72 h. The essentials:
(§1)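 MTT colorimetric growth assay. Cells are seeded at 10,000–40,000 cells/mL depending on cell type and allowed to plate for 24 h, then cultured 72 h with or without compound. Formazan from mitochondrial MTT reduction is read spectrophotometrically at 570 nm (reference 630 nm). IC50 is the growth-inhibitory concentration.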
(In general: Tetrazolium dyes change colour on reduction, which living cells bring about.)

A further test has as its system MCF7. The experiment in a line: Growth inhibition of human MCF7 cells after 72 hrs by MTT assay. It is filed as functional, cell-based. The settings on record: MCF7, 72 h. The method, boiled down:
as §1

Another test concerns A549. The experiment in a line: Growth inhibition of human A549 cells after 72 hrs by MTT assay. The conditions noted are these: A549, 72 h. In kind it is functional, cell-based. The method, boiled down:
as §1

A short description of test [2]: Growth inhibition of human U373 cells after 72 hrs by MTT assay. In kind it is functional, cell-based, U-373MG ATCC. The conditions noted are these: U373 MG. The essentials:
as §1

The next test relates to SK-MEL. The experiment in a line: Growth inhibition of human SK-MEL cells after 72 hrs by MTT assay. In kind it is functional, cell-based. The method, boiled down:
as §1

The next test relates to PC-3. The experiment in a line: Growth inhibition of human PC3 cells after 72 hrs by MTT assay. In kind it is functional, cell-based. The conditions noted are these: PC-3, 72 h. The essentials: as §1
Test [3] concerns U-373MG ATCC. As to the kind of experiment: Cytostatic activity against human U373 cells assessed as decrease in mitosis duration at 5 uM after 3 days by quantitative video microscopy relative to control. In kind it is functional, cell-based. The essentials:
(§2)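 Human U373 glioblastoma cultures are recorded by quantitative videomicroscopy with or without compound. In-house software scores mitosis duration (min) and mitosis number, with number normalized to initial cell count at t = 0 h. Values are compared with untreated control.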

Test [4] has as its system U-373MG ATCC. As to the kind of experiment: Anticancer activity against human U373 cells assessed as cell death at 5 uM for 3 days by quantitative video microscopy. It is filed as functional, cell-based. The method, boiled down:
(§3)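 U373 glioblastoma cells filmed by computer-assisted phase-contrast (quantitative videomicroscopy) over three days of culture with or without compound. Cell population growth is judged from morphology: reduced proliferation is taken as cytostatic effect, direct cell killing as cytotoxic effect, and round-shaped cells as cell death. Comparison is against untreated control.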

Test [5] relates to U-373MG ATCC. As to the kind of experiment: Anticancer activity against human U373 cells assessed as reduction in cell proliferation at 5 uM for 3 days by quantitative video microscopy relative to control. It is filed as functional, cell-based. The method, boiled down: as §3
Test [6] has as its system U-373MG ATCC. The experiment in a line: Anticancer activity against human U373 cells assessed as cell death at 10 uM for 3 days by quantitative video microscopy. It is filed as functional, cell-based. The essentials:
as §3

Test [7] has as its system U-373MG ATCC. The experiment in a line: Cytostatic activity against human U373 cells assessed as increase in mitosis duration at 10 uM after 3 days by quantitative video microscopy relative to control. In kind it is functional, cell-based. The essentials: as §2
Test [8] deals with U-373MG ATCC. The experiment in a line: Anticancer activity against human U373 cells assessed as reduction in cell proliferation at 10 uM for 3 days by quantitative video microscopy relative to control. In kind it is functional, cell-based. The essentials:
as §3

For the compound `CC(C)=CCC/C(C)=C/COc1ccc(C2CC2c2nnc3c4ccccc4cnn23)cc1` (stereo not drawn), the IC50 in test [1] was found to be 5 µM; in the test with MCF7, 9 µM; in the test on A549, 45 µM; in test [2] it was 63 µM; with SK-MEL it was 72 µM; in the test with PC-3, 8 µM.
Consider `O=C(NNC(=O)C1CC1c1ccc(OC(F)(F)F)cc1)c1ccncc1` (stereo not drawn), for which the IC50 was 56 µM in the test with A549, 37 µM in [2] and more than 100 µM in the test on PC-3.
Consider `O=C(NNc1nncc2ccccc12)C1CC1c1ccc(OCC(F)(F)F)cc1` (stereo not drawn), for which the IC50 came to 17 µM in test [1]; 8 µM in the test with MCF7; 48 µM in the test with A549; 25 µM in test [2]; 29 µM with SK-MEL; 67 µM with PC-3.
In the case of `CC(C)=CCOc1ccc(C2CC2c2nnc3c4ccccc4cnn23)cc1` (stereo not drawn), the IC50 in test [1] turned out to be 8 µM; in the test on MCF7 it was 19 µM; in the test on A549 it was 56 µM; in [2] it was 4 µM; in the test on SK-MEL, 26 µM; with PC-3, 22 µM. For the same compound, the outcome in the test on U-373MG ATCC [3] and with U-373MG ATCC [5] was Active. Moreover, the result in the test with U-373MG ATCC [4] was inactive.
With `O=C(NNc1nncc2ccccc12)C1CC1c1ccc(OC(F)(F)F)cc1` (stereo not drawn), the IC50 in test [1] stood at 42 µM; with MCF7 it was 54 µM; in the test on A549 it was 87 µM; in test [2] it was 85 µM; in the test with SK-MEL, 29 µM; in the test on PC-3 it was 92 µM.
As to `CC(C)=CCOc1ccc(C2CC2C(=O)NNC(=O)c2ccncc2)cc1` (stereo not drawn), the IC50 (in the test with A549; in [2]; with PC-3) was more than 100 µM each time.
Consider `FC(F)(F)COc1ccc(C2CC2c2nnc3c4ccccc4cnn23)cc1` (stereo not drawn), for which the IC50 is 9 µM in test [1]; 37 µM in the test with MCF7; 64 µM in the test with A549; 58 µM in test [2]; 29 µM in the test on SK-MEL; 38 µM with PC-3.
As for `COc1ccc(C2CC2C(=O)NNc2nncc3ccccc23)cc1` (stereo not drawn), the IC50 in [1] was 48 µM; in the test with MCF7, 72 µM; with A549, 96 µM; in [2] it was 83 µM; with SK-MEL, 68 µM; with PC-3, 64 µM.
As to `CCOc1ccc(C2CC2C(=O)NNc2nncc3ccccc23)cc1` (stereo not drawn), the figures for the IC50 (in the test with A549; in test [2]; in the test on PC-3) were more than 100 µM, 91 µM and 94 µM, respectively.
As to `CCOc1ccc(C2CC2C(=O)NNC(=O)c2ccncc2)cc1` (stereo not drawn), the IC50 in the test with A549 is 43 µM; in [2], 63 µM; with PC-3, more than 100 µM.
Consider `CCOc1ccc(C2CC2c2nnc3c4ccccc4cnn23)cc1` (stereo not drawn), for which the IC50 is 66 µM in the test with A549, 44 µM in test [2] and more than 100 µM with PC-3.
For the compound `CC(C)=CCC/C(C)=C/COc1ccc(C2CC2C(=O)NNc2nncc3ccccc23)cc1` (stereo not drawn), the half-inhibitory concentration (IC50) in [1] was 9 µM; in the test on MCF7 it was 23 µM; in the test on A549, 36 µM; in [2], 9 µM; in the test with SK-MEL it was 25 µM; in the test with PC-3 it was 24 µM. In addition, in the test with U-373MG ATCC [6], the outcome was inactive. For the same compound, the outcome with U-373MG ATCC [7] and with U-373MG ATCC [8] was Active.
Take `O=C(NNC(=O)C1CC1c1ccc(OCC(F)(F)F)cc1)c1ccncc1` (stereo not drawn): the IC50 in test [1] stood at 31 µM; with MCF7, 34 µM; in the test on A549 it was 10 µM; in [2] it was 19 µM; with SK-MEL, 81 µM; in the test with PC-3, 44 µM.
For the compound `COc1ccc(C2CC2c2nnc3c4ccccc4cnn23)cc1` (stereo not drawn), the IC50 came out at 26 µM in [1]; 29 µM with MCF7; 40 µM with A549; 28 µM in test [2]; 40 µM in the test on SK-MEL; 29 µM with PC-3.
`CC(C)=CCOc1ccc(C2CC2C(=O)NNc2nncc3ccccc23)cc1` (stereo not drawn): the IC50 in test [1] was found to be 38 µM; in the test with MCF7, 69 µM; in the test on A549, 82 µM; in [2], 81 µM; in the test with SK-MEL it was 67 µM; with PC-3, 81 µM.
Regarding `CC(C)=CCC/C(C)=C/COc1ccc(C2CC2C(=O)NNC(=O)c2ccncc2)cc1` (stereo not drawn), the IC50 is 78 µM with A549, 84 µM in test [2] and more than 100 µM with PC-3.
On to `FC(F)(F)Oc1ccc(C2CC2c2nnc3c4ccccc4cnn23)cc1` (stereo not drawn), for which the IC50 in test [1] is 30 µM; with MCF7 it was 37 µM; with A549 it was 37 µM; in test [2], 37 µM; in the test with SK-MEL it was 57 µM; with PC-3, 49 µM.
With `COc1ccc(C2CC2C(=O)NNC(=O)c2ccncc2)cc1` (stereo not drawn), the IC50 (in the test with A549; in [2]; in the test on PC-3) was more than 100 µM in each case.
